Published values of several laboratories.
Compare with care: the assays were run in different laboratories.
Target: Tyrosine-protein kinase Lyn (LYN, Homo sapiens, UniProt P07948)
Concentration: 1 µM

O=c1nc(-c2ccccn2)sc2ccccc12  remaining binding (cell-free assay; competition with immobilised ligand): 100%
O=C(c1ccc(Nc2ncc(Cl)c(-c3ccc(Cl)s3)n2)cc1)N1CCC(N2CCCC2)CC1  remaining binding (binding; competition with immobilised ligand): 87%
Cc1ccc(-n2nc(C(C)(C)C)cc2NC(=O)Nc2ccc(-n3c(N)c(C(N)=O)c4nc5ccccc5nc43)cc2)cc1  remaining binding (cell-free assay; competition with immobilised ligand): 0.85%
F[C@@H]1CCN(c2nccc(-c3cnn4ncccc34)n2)C1  remaining binding (binding): 87%
CC1=C(C#N)C(c2ccc3c(c2)c(NC(=O)c2ccccc2C)nn3C)C(C#N)=C(C)N1  remaining binding (cell-free assay; competition with immobilised ligand): 89%
O=C(Nc1c[nH]nc1C(=O)NC1CCNCC1)c1cc(F)cc(F)c1  remaining binding (binding; competition with immobilised ligand): 100%
CO[C@@H](C)c1c(Nc2ccc([C@@H](N(C)C(=O)C3CCS(=O)(=O)CC3)C(F)(F)F)cc2)cnc2cc(Cl)nn12  remaining binding (cell-free assay; competition with immobilised ligand): 97%
C[C@H]1CCN(c2nccc(-c3cnn4ncccc34)n2)C1  remaining binding (binding): 64%
O=C(NCc1ncc(C(F)(F)F)cc1Cl)c1ccc2c(c1)C1(CCS(=O)(=O)CC1)[C@H](C1CC1)N2S(=O)(=O)c1ccc(F)cc1  remaining binding (cell-free assay; competition with immobilised ligand): 100%
COc1cnc(Nc2cccc(S(N)(=O)=O)c2)nc1N1CCN(c2ccccc2)CC1  remaining binding (binding; competition with immobilised ligand): 92%
Cc1cnn2ncc(-c3ccnc(N(C)C)n3)c2c1  remaining binding (binding): 92%
Cc1cnc(Nc2ccc(C(=O)N3CCC(N4CCCC4)CC3)cc2)nc1-c1cc2ccccc2s1  remaining binding (binding; competition with immobilised ligand): 78%
CN(C)c1nccc(-c2cnc3ncccn23)n1  remaining binding (binding): 100%
COc1cc(-c2cn(C3CCc4c(F)cccc4N(CC(F)(F)F)C3=O)nn2)ccc1-n1cnc(C)c1 (stereo not shown)  remaining binding (cell-free assay; competition with immobilised ligand): 100%
CN(c1nccc(-c2cnn3ncccc23)n1)C1CC1  remaining binding (binding): 86%
C=CC(=O)N1CCC(C(=O)NCC(=O)N2CCN(c3nc(-c4cnc(N)nc4C(F)F)nc(N4CCOCC4)n3)CC2)CC1  remaining binding (binding; competition with immobilised ligand): 100%
